Residues, ends and D or L forms follow the SMILES beside them.
Assays:
Lethal factor [1] = biological target: T1, Lethal factor (Bacillus anthracis, UniProt P15917); assay: Non-competitive inhibition of Bacillus anthracis lethal factor protease using substrate containing CyPet and YPet linked by RRKKVYPYPMEGTIA sequence preincubated for 30 mins followed by substrate addition measured every 2 mins for 3 hrs by FRET assay
T1 sequence (P15917 whole entry): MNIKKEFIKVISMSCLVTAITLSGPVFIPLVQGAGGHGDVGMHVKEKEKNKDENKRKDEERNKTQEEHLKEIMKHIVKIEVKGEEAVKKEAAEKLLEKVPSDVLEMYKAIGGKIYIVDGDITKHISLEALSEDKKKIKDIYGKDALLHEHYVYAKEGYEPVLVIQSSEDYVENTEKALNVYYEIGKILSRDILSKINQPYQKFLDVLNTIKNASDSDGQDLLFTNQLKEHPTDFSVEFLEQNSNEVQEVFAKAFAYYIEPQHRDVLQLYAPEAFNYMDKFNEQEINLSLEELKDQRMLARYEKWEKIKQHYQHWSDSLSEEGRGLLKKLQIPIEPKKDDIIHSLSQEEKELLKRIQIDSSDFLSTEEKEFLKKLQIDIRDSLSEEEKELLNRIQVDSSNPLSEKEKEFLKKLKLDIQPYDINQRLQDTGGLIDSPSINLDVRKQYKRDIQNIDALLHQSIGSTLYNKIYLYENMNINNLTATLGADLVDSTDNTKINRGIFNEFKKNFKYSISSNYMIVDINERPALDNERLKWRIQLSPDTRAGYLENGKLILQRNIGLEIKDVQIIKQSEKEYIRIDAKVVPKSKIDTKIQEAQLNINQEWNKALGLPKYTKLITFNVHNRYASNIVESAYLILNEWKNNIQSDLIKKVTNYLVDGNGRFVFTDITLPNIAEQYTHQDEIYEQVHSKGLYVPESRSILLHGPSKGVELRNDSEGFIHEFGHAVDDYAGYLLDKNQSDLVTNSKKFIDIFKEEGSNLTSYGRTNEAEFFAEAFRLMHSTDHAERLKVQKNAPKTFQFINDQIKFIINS
Procedure, shortened: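 Ki was derived from the IC50 with the non-competitive tight-binding relation Ki = IC50 − E0/2, where E0 is the enzyme concentration (50 nM LF). The IC50 comes from the FRET assay: pH 7.2 Ca/Mg/Zn phosphate–NaCl buffer, inhibitor 1 nM–10 μM, 10 nM substrate, 405 nm excitation, 535 nm read, initial velocities fitted to a variable-slope curve.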

Lethal factor [2] = biological target: T1, Lethal factor; assay: Inhibition of Bacillus anthracis lethal factor protease using substrate containing CyPet and YPet linked by RRKKVYPYPMEGTIA sequence preincubated for 30 mins followed by substrate addition measured every 2 mins for 3 hrs by FRET assay
Procedure, shortened: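 Purified LF (50 nM) in pH 7.2 buffer (10 μM CaCl2, 10 μM MgCl2, 20 μM ZnCl2, 20 mM sodium phosphate, 100 mM NaCl) preincubated at room temperature with inhibitor (1 nM–10 μM). FRET substrate added to 10 nM final. Read at 405 nm excitation, 535 nm intensity ratio It/I0. Initial velocities were normalised to uninhibited LF, and IC50 came from a variable-slope log(inhibitor)–response fit.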

SMILES | Ki (Lethal factor [1]) | IC50 (Lethal factor [2])
CC[C@H](C)[C@H](NC(=O)[C@H](CS)NC(=O)[C@H](CCCNC(=N)N)NC(=O)[C@H](CS)NC(=O)[C@@H](NC(=O)CNC(=O)[C@H](Cc1cnc[nH]1)NC(=O)[C@H](CC(C)C)NC(=O)[C@H](CS)NC(=O)[C@H](C)NC(=O)[C@H](CS)NC(=O)[C@H](CCCNC(=N)N)NC(=O)[C@H](CS)NC(=O)[C@H](Cc1ccccc1)NC(=O)CN)C(C)C)C(=O)N[C@@H](CS)C(=O)N[C@H](C(=O)N[C@@H](CCCNC(=N)N)C(=O)O)[C@@H](C)O (H-GFCRCACLHGVCRCICTR-OH) | 946 nM | 971 nM
CC[C@H](C)[C@H](NC(=O)[C@H](CS)NC(=O)[C@H](CC(=O)O)NC(=O)[C@H](CS)NC(=O)[C@H](CO)NC(=O)[C@H](CO)NC(=O)[C@H](CCCNC(=N)N)NC(=O)CNC(=O)[C@H](CS)NC(=O)[C@H](Cc1ccccc1)NC(=O)[C@H](CS)NC(=O)[C@H](CCCNC(=N)N)NC(=O)[C@H](CS)NC(=O)[C@H](Cc1ccccc1)NC(=O)CN)C(=O)N[C@@H](CS)C(=O)N[C@H](C(=O)N[C@@H](CCCNC(=N)N)C(=O)O)[C@@H](C)O (H-GFCRCFCGRSSCDCICTR-OH) | 1170 nM | 1200 nM
CC[C@H](C)[C@H](NC(=O)[C@H](CS)NC(=O)[C@H](CCCNC(=N)N)NC(=O)[C@H](CS)NC(=O)[C@@H](NC(=O)CNC(=O)[C@H](CCCNC(=N)N)NC(=O)[C@H](CCCNC(=N)N)NC(=O)[C@H](CS)NC(=O)[C@H](CC(C)C)NC(=O)[C@H](CS)NC(=O)[C@H](CCCNC(=N)N)NC(=O)[C@H](CS)NC(=O)[C@H](Cc1ccccc1)NC(=O)CN)C(C)C)C(=O)N[C@@H](CS)C(=O)N[C@H](C(=O)N[C@@H](CCCNC(=N)N)C(=O)O)[C@@H](C)O (H-GFCRCLCRRGVCRCICTR-OH) | 381 nM | 406 nM
CC[C@H](C)[C@H](NC(=O)[C@H](CS)NC(=O)[C@H](Cc1c[nH]c2ccccc12)NC(=O)[C@H](CS)NC(=O)CNC(=O)[C@H](Cc1ccc(O)cc1)NC(=O)[C@H](CCCNC(=N)N)NC(=O)[C@H](CO)NC(=O)[C@H](CS)NC(=O)[C@@H]1CCCN1C(=O)[C@H](CS)NC(=O)[C@H](CCCNC(=N)N)NC(=O)[C@H](CS)NC(=O)[C@H](Cc1ccccc1)NC(=O)CN)C(=O)N[C@@H](CS)C(=O)N[C@H](C(=O)N[C@@H](CCCNC(=N)N)C(=O)O)[C@@H](C)O (H-GFCRCPCSRYGCWCICTR-OH) | 946 nM | 971 nM

Source: ChEMBL document CHEMBL4184151, “In-cell production of a genetically-encoded library based on the θ-defensin RTD-1 using a bacterial expression system” (Bioorg Med Chem, 2018)
